Compound activity as filed in PubChem.
CHOP inh: CHOP inhibition in unfolded protein response; AID 2732; hit rate 3.8% among 220,000; inhibition, % at 10 µM; CHO-K1 CHOP-promoter luciferase, tunicamycin-induced, 15-18 h;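 active = compounds that reduced the stress-induced luciferase reporter signal by more than about 70% of percent inhibition, limit read from the data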;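 note: 0% = tunicamycin plus vehicle and 100% = wells without tunicamycin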
VLA-4 inh: inhibition in a human VLA-4 binding assay. VLA-4 expressing cells, ligand binding flow cytometry. inhibition, % (about 7 µM as worked out from the volumes in the protocol). hit rate 0.2% among 330,000; in the data active = inhibition above about 50%
B2AR ag: human beta-2 adrenergic receptor agonism by FAP | AID 504454 | Am2.2-beta2AR cells, FAP receptor internalization, flow cytometry | hit rate 0.43% among 340,000 | P07550 | response, % (test concentration not listed);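 active = response above a set limit, near 3 SD of response in nonfluorescent compounds, cut at about 42% in these data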
Target sequence (P07550 whole entry, looked up): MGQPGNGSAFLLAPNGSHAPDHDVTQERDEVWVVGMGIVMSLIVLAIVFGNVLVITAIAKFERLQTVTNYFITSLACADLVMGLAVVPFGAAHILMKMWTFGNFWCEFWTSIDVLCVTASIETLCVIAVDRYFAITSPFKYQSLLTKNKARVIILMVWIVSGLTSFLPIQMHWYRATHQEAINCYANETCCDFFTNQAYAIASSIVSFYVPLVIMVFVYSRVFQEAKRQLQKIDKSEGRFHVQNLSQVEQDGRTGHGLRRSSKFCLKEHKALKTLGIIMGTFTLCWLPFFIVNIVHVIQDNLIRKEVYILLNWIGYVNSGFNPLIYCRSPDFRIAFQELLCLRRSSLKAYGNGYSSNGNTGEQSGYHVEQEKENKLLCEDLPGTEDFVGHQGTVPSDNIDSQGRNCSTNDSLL
UPR XBP1 act: activators of adaptive arm of unfolded protein response (XBP1); CHO-XBP1 luciferase reporter, IRE1-XBP1 UPR activation, luminescence; percent of tunicamycin response, DMSO as zero; activation, % at 20 µM; hit rate 0.33% among 330,000;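 active = versus positive control, 20 µM dose yields 30% or more activation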;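 note: 100% = tunicamycin at 10 µg/mL and 0% = DMSO only wells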
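assay system = CHO-XBP1 luciferase reporter cells | amount = 1000 cells/well | buffer or medium = F12 plus 10% FBS | compound dosing = single point, 20 µM final compound, 1% DMSO | incubation = 16-18 h cell attachment at 37 °C, then 6 h compound exposure | detection = Steady-Glo luminescence read | controls = tunicamycin 10 µg/mL and vehicle-only wells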
UPR CHOP act: activators of apoptotic arm of unfolded protein response (CHOP). hit rate 0.34% among 330,000. activation, % at 10 µM. CHO-CHOP luciferase reporter, UPR activation, luminescence; percent of tunicamycin response over DMSO baseline;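 active = at 10 µM dose, activation of 40% or more, normalized to positive control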;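 note: 100% = tunicamycin at 10 µg/mL and 0% = DMSO alone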
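Assay system: CHO cells with stable CHOP pathway luciferase reporter; Buffer or medium: F12 plus 10% serum; Times: 16-18 h cell attachment, then 6 h compound exposure, 37 °C; Signal: luciferase luminescence; Read-out basis: percent activation relative to tunicamycin control; Control set: tunicamycin high control, DMSO low control.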
Active calls of the source: *; · = no result given. The sample as a whole holds a higher share of hits than the screen did.

SMILES	CHOP inh	VLA-4 inh	B2AR ag	UPR XBP1 act	UPR CHOP act
COc1ccc(CNCC(O)COc2ccc(C(C)(C)c3ccccc3)cc2)cc1 (stereo unspecified)	·	3	14	0	0
OC(CNc1ccccc1)COc1ccc(OCC(O)CNc2ccccc2)cc1 (stereo unspecified)	65	-8	12	-2	4
Cc1cc(NC(=O)CSc2nc(=O)n(CCCN(C)C)c3c2CCCC3)no1	·	26	-5	-3	2
O=C(CCCOc1ccc(Cl)cc1Cl)N/N=C/c1ccc(Cl)cc1	57	-6	-4	-1	1
Nc1nc(SCc2nc3scc(-c4cccs4)c3c(=O)[nH]2)n[nH]1	78*	2	12	-3	-1
CCOc1ccccc1N1CCN(C2=C(NS(=O)(=O)c3cccs3)C(=O)c3ccccc3C2=O)CC1	71*	2	8	-3	2
CCCOc1cccc(-c2cc(C(=O)N/N=C/c3ccccn3)c3ccccc3n2)c1	·	17	16	-2	296*
S=C(NCCCc1ccccc1)Nc1ccc(Cl)cc1	77*	33	-12	2	1
C[C@H](O)[C@@H]1C(=O)N2CCc3ccc(-c4cccc(F)c4)cc3[C@@H]2C[C@@H]1N(C)C(=O)Nc1ccccc1	·	·	5	·	·
COc1ccc(S(=O)(=O)N2CCCOC2CNC(=O)C(=O)NCCc2ccco2)cc1C (stereo unspecified)	·	7	-7	-3	1
CCN(CC)c1ccc(/C=C/C(=O)c2cccnc2)cc1	12	50*	14	-4	-1
CCOc1cccc(C(=O)Nc2nnc(-c3ccco3)s2)c1	74*	7	1	-6	-2
NC(=O)CC(NC(=O)Cc1ccc(Br)cc1)c1ccc(NCC2CC2)c([N+](=O)[O-])c1 (stereo unspecified)	77*	14	-5	-3	-2
CC(C)(C)c1ccc(S(=O)(=O)NCC(=O)Nc2ccc(-c3nc4ccccc4s3)cc2)cc1	96*	-15	-5	-2	6
COc1ccc(-c2cn[nH]c2-c2ccc(OCc3ccc([N+](=O)[O-])cc3)cc2O)cc1OC	67	-9	15	1	-2
CC1CC(=O)Nc2ccccc2N1C(=O)CN1CCN(c2ccccc2)CC1 (stereo unspecified)	80*	-4	-8	2	1
CCC(C)(C)n1nnnc1C(c1ccc(F)cc1)N1CCN(C(=O)c2ccco2)CC1 (stereo unspecified)	·	-4	12	-2	1
COc1cccc(C(=O)Nc2nc(SCc3ccc(Cl)cc3)n[nH]2)c1	-14	-4	1	3	1
Cc1cc2oc(=O)cc(CN3CCC(C)CC3)c2cc1Cl	85*	-7	-19	4	9
Cc1nc(N2CCN(C(=O)c3ccco3)CC2)c2c3c(sc2n1)CCC3	53	-3	4	-6	0
COc1ccc(-c2nsc3c(N4CCCC4)ncnc23)cc1	90*	16	-8	-4	-7
COC(=O)c1cc(=O)n(Cc2ccc(F)cc2)c(=Nc2ccccc2)s1	-40	0	25	2	4
O=C(C1CC2C=CC1C2)N1CCN(c2ccccc2)CC1 (stereo unspecified)	17	0	-5	0	1
CCN1CCN(c2nc(N)c([N+](=O)[O-])c(Nc3ccc(C)c(C)c3)n2)CC1	48	16	63*	8	2
Cc1ccc(CSc2nc3c(c(=O)[nH]c(=O)n3C)n2CCC(C)C)cc1	106*	-22	4	7	-1
SMILES	CHOP inh	VLA-4 inh	B2AR ag	UPR XBP1 act	UPR CHOP act
CCCCc1ccc(NC(=S)Nc2ccc(Nc3ccc(OC)cc3)cc2)cc1	69	8	56*	7	3
CCOC(=O)c1c(N)nn(C(=O)C(C)(C)C)c1-c1ccccc1	94*	6	-6	1	1
CCN1CCN(C(=S)Nc2ccc3nc(N4CCN(CC)CC4)cc(C)c3c2)CC1	-1	4	-2	-1	1
CCOc1ccc(-c2nn(-c3ccccc3)cc2/C=C2\SC(N)=NC2=O)cc1C	4	14	59*	9	4
CC(C)(C)c1ccc(C(=O)N2CCCCCC2=O)cc1	89*	12	-1	-4	-7
COc1cccc(CNC(=O)[C@H](C)NC(=O)C2CCN(S(=O)(=O)c3ccccc3)CC2)c1	·	-14	-4	0	4
COc1ccc(NC(=O)CN(c2ccc(C(C)C)cc2)S(=O)(=O)c2c(C)noc2C)cc1OC	71*	1	0	-1	4
CC1CC2(CCCCC2)N2C(=O)C(=O)c3cccc1c32 (stereo unspecified)	75*	-5	11	3	-1
COc1ccc(CNCc2ccc3c(c2)OCO3)c(OC)c1OC	·	1	-6	-2	2
O=c1[nH]c(C2CCCN(S(=O)(=O)c3ccc(F)cc3)C2)nc2c1nnn2Cc1ccccc1 (stereo unspecified)	90*	-5	5	1	2
O=C(N/N=C/c1cccc([N+](=O)[O-])c1)c1ccc2c(c1)OCCO2	-23	5	2	0	5
CN(CC(=O)Nc1ccc(F)c(F)c1F)C(=O)c1n[nH]c(=O)c2ccccc12	·	18	-4	0	2
O=C1c2cccc3c([N+](=O)[O-])ccc(c23)C(=O)N1O	·	-160	-59	22	-3
CCOC(=O)N1CCN(C(=O)c2ccc3c(c2)N(Cc2cccc(Cl)c2)C(=O)c2ccccc2S3=O)CC1 (stereo unspecified)	·	10	-8	1	1
Cc1ccc(/C=C/C(=O)OCC(=O)NC(=O)NCc2ccco2)cc1	·	-8	7	-3	0
O=S(=O)(Nc1ccccc1F)c1cccc(NC(=S)NCCN2CCOCC2)c1	·	4	0	-2	1
Cc1cc(C(=O)CSc2ncnc3ccccc23)c(C)n1C1CC1	·	-9	-2	0	2
CC(=O)NC1=NC(=O)/C(=C/c2cn(C(C)=O)nc2-c2ccccc2)S1	73*	-15	-8	1	-2
COCCOc1cc(Nc2nnc(C(F)(F)F)s2)c(Cl)cc1Cl	77*	10	-3	0	2
CC(=O)Nc1ccc(NS(=O)(=O)c2cc([N+](=O)[O-])ccc2C)cc1	-8	55*	0	-3	2
CCOc1ccc(C2=Nn3c(CC)nnc3SC2)cc1	·	7	-18	3	0
O=C(NNC(=O)c1ccc(-n2cncn2)c([N+](=O)[O-])c1)c1ccc(Cl)cc1	·	0	-7	-2	0
CCOC(=O)N1CCN(Cc2ccccc2Cl)CC1	39	14	2	0	0
FC(F)Oc1ccc(/C=N/NC(=S)Nc2cc(C(F)(F)F)ccc2Cl)cc1	76*	0	-2	-1	0
COC(=O)Nc1ccc(S(=O)(=O)Nc2ccc(O)cc2)cc1	78*	36	2	-4	-1
CCC(=O)N1CCN(c2ccc(Cl)cc2NC(=S)NC(=O)c2ccco2)CC1	·	6	-4	-1	1
